# Target: Synaptic vesicle glycoprotein 2A (Rattus norvegicus, UniProt Q02563)
# Test: In vitro inhibitory activity against [3H](2S)-2-[4-(3-azidophenyl)-2-oxopyrrolidin-1-yl]butanamide binding to levetiracetam binding site
# How it was run: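 Rat cerebral cortex membranes (male Sprague-Dawley, 200–250 g), homogenised in Tris-HCl/sucrose at 4 °C, washed, preincubated 15 min at 37 °C. Binding: 4 °C for 120 min in 50 mmol/L Tris-HCl pH 7.4 with 2 mmol/L MgCl2, 1–2 × 10^-9 mol/L tritiated azidophenyl radioligand, rising test concentrations. Nonspecific binding with 10^-3 mol/L levetiracetam. Rapid filtration, scintillation counting. pIC50 is the mean of two independent determinations.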
# Synaptic vesicle glycoprotein 2A, sequence (Q02563 whole entry): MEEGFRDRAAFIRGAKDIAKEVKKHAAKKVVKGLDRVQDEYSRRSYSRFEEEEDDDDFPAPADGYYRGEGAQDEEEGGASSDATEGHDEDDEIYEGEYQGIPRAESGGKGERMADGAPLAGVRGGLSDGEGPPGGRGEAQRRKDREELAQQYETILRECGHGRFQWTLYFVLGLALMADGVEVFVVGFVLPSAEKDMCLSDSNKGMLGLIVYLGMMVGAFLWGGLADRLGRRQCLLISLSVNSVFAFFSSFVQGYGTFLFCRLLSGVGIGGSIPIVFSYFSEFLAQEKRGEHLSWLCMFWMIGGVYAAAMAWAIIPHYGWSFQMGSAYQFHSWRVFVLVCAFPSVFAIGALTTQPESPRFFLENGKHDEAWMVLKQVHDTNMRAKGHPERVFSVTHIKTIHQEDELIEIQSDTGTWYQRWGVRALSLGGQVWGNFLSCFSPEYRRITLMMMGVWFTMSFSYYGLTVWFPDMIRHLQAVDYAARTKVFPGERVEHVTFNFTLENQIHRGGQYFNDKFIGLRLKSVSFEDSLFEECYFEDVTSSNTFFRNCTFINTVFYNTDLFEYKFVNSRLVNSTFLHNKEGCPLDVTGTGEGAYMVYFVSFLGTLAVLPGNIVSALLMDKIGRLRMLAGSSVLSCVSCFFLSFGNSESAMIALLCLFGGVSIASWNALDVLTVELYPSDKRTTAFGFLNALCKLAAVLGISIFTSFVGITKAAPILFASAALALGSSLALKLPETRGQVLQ
row,SMILES,IC50
1,CCC[C@H](C(N)=O)N1CCCC1=O,999 µM
2,CC[C@@H](C(N)=O)N1C[C@H](CO[N+](=O)[O-])CC1=O,0.1 µM
3,CC[C@@H](C(N)=O)N1C[C@H](CSC)CC1=O,0.125 µM
4,CC[C@@H](C(N)=O)N1C[C@H](CCl)CC1=O,0.199 µM
5,CCCCN(C(=O)CC)[C@@H](CC)C(N)=O,9.99 µM
6,CC[C@@H](C(=N)N)N1CCCC1=O,12.5 µM
7,CC[C@@H](C(N)=O)N1C[C@H](CBr)CC1=O,0.251 µM
8,CC[C@@H](C(N)=O)N1CC(CC(C)(C)C)CC1=O (stereo partly specified),0.794 µM
9,CCC(C(N)=O)N1CC(C(C)C)CC1=O (stereo unspecified),3.98 µM
10,CC[C@@H](C(N)=O)N1C[C@H](CI)CC1=O,0.158 µM
11,CCCCC1CC(=O)N(C(CC)C(N)=O)C1 (stereo unspecified),0.398 µM
12,CCCCCCCCN(C(=O)CC)C(CC)C(N)=O (stereo unspecified),3.98 µM
13,CCC(C(N)=O)N1C(=O)CCC1(C)C (stereo unspecified),63 µM
14,C[C@@H](C(N)=O)N1CCCC1=O,3.16 µM
15,CC[C@@H](C(N)=O)N(C)C(C)=O,15.8 µM
16,CCCCCCCN(C(=O)Cc1ccc(OC)cc1)C(CC)C(N)=O (stereo unspecified),2.51 µM
17,CCCC1(C)CC(=O)N([C@@H](CC)C(N)=O)C1 (stereo partly specified),0.398 µM
18,CCC(C(=O)N(C)O)N1CCCC1=O (stereo unspecified),19.9 µM
19,CC[C@@H](C(N)=O)N1CC(NC(=O)OC)CC1=O (stereo partly specified),1.58 µM
20,CC[C@@H](C(=O)NC)N1CCCC1=O,12.5 µM
21,CCC(C(N)=O)N1CC(Cc2ccccc2)CC1=O (stereo unspecified),2.51 µM

row,SMILES,IC50
1,CC[C@@H](C(N)=O)N1CCC(C)C1=O (stereo partly specified),19.9 µM
2,CCC[C@H]1CC(=O)N([C@@H](CC)C(N)=O)C1,0.251 µM
3,CC[C@@H](C(N)=O)N1C[C@H](C)CC1=O,1.25 µM
4,CCCCCCCCN(C(=O)Cc1ccc(Cl)cc1)C(CC)C(N)=O (stereo unspecified),1.99 µM
5,CCCCCC1CC(=O)N(C(CC)C(N)=O)C1 (stereo unspecified),1.25 µM
6,CCC1CC(=O)N([C@@H](CC)C(N)=O)C1 (stereo partly specified),1.25 µM
7,CC(C)C(C(N)=O)N1CCCC1=O (stereo unspecified),19.9 µM
8,CC[C@@H](C(N)=O)N1CC(CC2CC2)CC1=O (stereo partly specified),0.125 µM
9,CCC(C(N)=O)N1CC(COC)CC1=O (stereo unspecified),1.58 µM
10,CCC[C@@H](C(N)=O)N1CCCC1=O,5.01 µM
11,CCCCCN(C(=O)CC)C(CC)C(N)=O (stereo unspecified),1.99 µM
12,CC[C@@H](C(N)=O)N1C(=O)CCC1C (stereo partly specified),2.51 µM
13,CC[C@@H](C(=O)NO)N1CCCC1=O,1.99 µM
14,CC[C@@H](C(N)=O)N1C[C@H](CF)CC1=O,1.25 µM
15,CCC(C(=O)NN)N1CCCC1=O (stereo unspecified),6.3 µM
16,CC[C@@H](C(N)=O)N1C[C@H](CN=[N+]=[N-])CC1=O,0.0794 µM
17,NC(=O)CN1CCCC1=O [2-(2-oxopyrrolidin-1-yl)acetamide],39.8 µM
18,CC[C@H](C(N)=O)N1CCCC1=O [Levitiracetam],< 999 µM
19,CC[C@@H](C(N)=O)N1CCCC1=O [UCB-22059],0.794 µM
20,CCC[C@@H]1CC(=O)N([C@@H](CC)C(N)=O)C1 [UCB-34714],0.1 µM

# — BindingDB's records for doi:10.1021/jm030913e (Ucb Pharma, 2004)
